The results in this text go back to PMC9588736 (Cell chemical biology, 2022).

The subject of one assay is HEK293T cells. As to the kind of experiment: Quantitative proteomics in HEK293T cells. In kind it is cell-based. The conditions noted are these: human HEK293T cells, 10 hour treatment.
The test system of a further assay is BRD4/3/2. Put plainly: Immunoblot of BRD4/3/2 in MM.1S cells. The conditions noted are these: indicated time points. It counts as cell-based, human. The procedure, abridged: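 MM.1S cells were grown in RPMI with 10% FBS at 37 °C and 5% CO2, then given DMSO or test compound for a time course. Cells were lysed in RIPA with protease and phosphatase inhibitors. BCA-equalised protein was run on 4–12% gels and transferred to PVDF. Primary antibodies ran overnight at 4 °C and IRDye secondaries 1 h at room temperature. BRD4/3/2 bands were normalised to β-actin by densitometry. Two independent experiments.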
In general terms: Immunoblotting shows a protein as a band on a membrane.

Assay [1] has as its target T1, BRD4 (Homo sapiens, UniProt O60885). Put plainly: Immunoblot of BRD4 degradation in MM.1S cells. It counts as cell-based. In a few lines:
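MM.1S cells were treated with test compound for 16 h (24 h in the initial screen). For rescue, cells were pretreated 2 h with 10 μM KEAP1 inhibitor, 10 μM JQ1 or 1 μM MLN4924. Lysates in RIPA were BCA-normalised, run on 4–12% gels and blotted to PVDF with IRDye secondaries. BRD4 bands were quantified relative to β-actin. Two independent experiments.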

Another assay deals with MM.1S proteome. As to the kind of experiment: Multiplexed mass spectrometry-based proteomics in MM.1S cells. It counts as cell-based, human. The settings on record: 200 nM, 6 hours. In a few lines: (§1)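 TMT-multiplexed LC-MS proteomics. Cells were treated with DMSO (biological triplicate) or test compound (MM.1S: 0.2 μM, 6 h; KPC: 1 μM, 8 h), harvested by centrifugation at 4 °C and lysed in 8 M urea/EPPS pH 8.5. 200 μg protein was reduced, alkylated and precipitated, digested with LysC 12 h at room temperature then trypsin 6 h at 37 °C, TMT-labelled, high-pH fractionated (96→24) and run on an Orbitrap Fusion Lumos.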

The next assay has as its target KEAP1-BRD4BD2 (Homo sapiens, UniProt O60885+Q14145). As to the kind of experiment: KEAP1-BRD4BD2 dimerization TR-FRET assay. In kind it is biochemical. In a few lines:
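TR-FRET mix: 200 nM biotinylated human BRD4BD2, 200 nM Alexa Fluor 647-labelled human KEAP1 (residues 321–609, insect-cell expressed, SpyCatcher-labelled) and 2 nM Eu-streptavidin. Buffer was 50 mM Tris pH 8.0, 200 mM NaCl, 0.1% Pluronic F-68, 0.5% BSA and 1 mM TCEP; compound was titrated. After 15 min at room temperature, excitation was 337 nm and the 665/620 nm ratio was read over thirty 200-s cycles. Mean ± SD of ≥3 technical replicates; two independent experiments.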
Background: In TR-FRET formats the signal depends on donor and acceptor labels being close together.

For assay [2], the target named is T1, BRD4. As to the kind of experiment: Immunoblot of BRD4 degradation in parental and KEAP1 knockdown OVCAR8 cells. In kind it is cell-based. The procedure, abridged: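 OVCAR8 cells were grown in DMEM with 10% FBS. KEAP1 knockdown lines came from shRNA lentivirus made in HEK293T, used with polybrene (10 μg/mL) and selected with puromycin (1 μg/mL); knockdown was checked by Western blot. Parental and knockdown cells were treated with test compound for 16 h, then immunoblotted. BRD4 was normalised to β-actin. Two independent experiments.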

Assay [3] addresses FAK (Homo sapiens, UniProt Q05397). As to the kind of experiment: Immunoblot of FAK degradation in PATU-8988T cells. The conditions noted are these: 0.1–5 μM, 24 h. It counts as cell-based. The procedure, abridged:
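Human PATU-8988T pancreatic cells (DMEM, 10% FBS) were treated 24 h with test compound at 0.1–5 μM. FAK was assessed by immunoblot of RIPA lysates and normalised to β-actin. Two independent experiments.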

Assay [4] concerns the target FAK (Mus musculus, UniProt P34152). Put plainly: Immunoblot of FAK degradation in KPC cells. In kind it is cell-based. In a few lines:
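Murine pancreatic KPC cells (RPMI, 10% FBS) were exposed to 500 nM or 1 μM test compound over a time course. RIPA lysates were immunoblotted, with FAK band intensity normalised to β-actin in ImageJ. Blots are representative of two independent experiments.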

For a further assay, the system named is KPC cells. As to the kind of experiment: Quantitative proteomics in KPC cells. It counts as cell-based, mouse. The conditions noted are these: 1 μM, 8 hours. The procedure, abridged:
as §1

Chain of FAK (Mus musculus, UniProt P34152) (P34152 whole entry): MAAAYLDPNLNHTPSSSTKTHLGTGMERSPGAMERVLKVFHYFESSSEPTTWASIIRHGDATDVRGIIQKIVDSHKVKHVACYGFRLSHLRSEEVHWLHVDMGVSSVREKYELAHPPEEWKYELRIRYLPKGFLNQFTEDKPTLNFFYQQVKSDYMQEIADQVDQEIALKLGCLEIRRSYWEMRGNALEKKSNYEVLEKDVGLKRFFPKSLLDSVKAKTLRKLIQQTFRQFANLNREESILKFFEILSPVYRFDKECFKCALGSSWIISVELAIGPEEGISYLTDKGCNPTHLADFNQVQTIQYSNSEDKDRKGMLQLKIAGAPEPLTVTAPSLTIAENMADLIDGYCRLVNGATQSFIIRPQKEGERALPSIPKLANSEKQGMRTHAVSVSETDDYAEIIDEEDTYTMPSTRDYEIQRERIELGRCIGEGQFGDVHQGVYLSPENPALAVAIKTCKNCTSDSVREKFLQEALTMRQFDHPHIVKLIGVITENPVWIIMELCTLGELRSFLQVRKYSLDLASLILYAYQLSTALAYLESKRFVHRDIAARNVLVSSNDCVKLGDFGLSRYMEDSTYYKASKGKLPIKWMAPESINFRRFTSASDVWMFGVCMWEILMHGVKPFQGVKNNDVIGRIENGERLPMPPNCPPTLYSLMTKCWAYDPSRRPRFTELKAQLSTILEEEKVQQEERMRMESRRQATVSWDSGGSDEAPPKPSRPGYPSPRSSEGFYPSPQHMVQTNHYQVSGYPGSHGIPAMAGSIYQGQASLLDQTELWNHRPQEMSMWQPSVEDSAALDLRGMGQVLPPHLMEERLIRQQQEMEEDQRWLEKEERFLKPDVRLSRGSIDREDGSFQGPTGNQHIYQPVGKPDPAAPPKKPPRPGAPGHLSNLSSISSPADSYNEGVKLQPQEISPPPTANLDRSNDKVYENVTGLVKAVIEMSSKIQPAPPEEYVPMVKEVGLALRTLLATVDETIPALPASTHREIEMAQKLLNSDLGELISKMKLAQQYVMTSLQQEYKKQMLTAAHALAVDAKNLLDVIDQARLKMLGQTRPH
Chain of FAK (Homo sapiens, UniProt Q05397) (Q05397 whole entry): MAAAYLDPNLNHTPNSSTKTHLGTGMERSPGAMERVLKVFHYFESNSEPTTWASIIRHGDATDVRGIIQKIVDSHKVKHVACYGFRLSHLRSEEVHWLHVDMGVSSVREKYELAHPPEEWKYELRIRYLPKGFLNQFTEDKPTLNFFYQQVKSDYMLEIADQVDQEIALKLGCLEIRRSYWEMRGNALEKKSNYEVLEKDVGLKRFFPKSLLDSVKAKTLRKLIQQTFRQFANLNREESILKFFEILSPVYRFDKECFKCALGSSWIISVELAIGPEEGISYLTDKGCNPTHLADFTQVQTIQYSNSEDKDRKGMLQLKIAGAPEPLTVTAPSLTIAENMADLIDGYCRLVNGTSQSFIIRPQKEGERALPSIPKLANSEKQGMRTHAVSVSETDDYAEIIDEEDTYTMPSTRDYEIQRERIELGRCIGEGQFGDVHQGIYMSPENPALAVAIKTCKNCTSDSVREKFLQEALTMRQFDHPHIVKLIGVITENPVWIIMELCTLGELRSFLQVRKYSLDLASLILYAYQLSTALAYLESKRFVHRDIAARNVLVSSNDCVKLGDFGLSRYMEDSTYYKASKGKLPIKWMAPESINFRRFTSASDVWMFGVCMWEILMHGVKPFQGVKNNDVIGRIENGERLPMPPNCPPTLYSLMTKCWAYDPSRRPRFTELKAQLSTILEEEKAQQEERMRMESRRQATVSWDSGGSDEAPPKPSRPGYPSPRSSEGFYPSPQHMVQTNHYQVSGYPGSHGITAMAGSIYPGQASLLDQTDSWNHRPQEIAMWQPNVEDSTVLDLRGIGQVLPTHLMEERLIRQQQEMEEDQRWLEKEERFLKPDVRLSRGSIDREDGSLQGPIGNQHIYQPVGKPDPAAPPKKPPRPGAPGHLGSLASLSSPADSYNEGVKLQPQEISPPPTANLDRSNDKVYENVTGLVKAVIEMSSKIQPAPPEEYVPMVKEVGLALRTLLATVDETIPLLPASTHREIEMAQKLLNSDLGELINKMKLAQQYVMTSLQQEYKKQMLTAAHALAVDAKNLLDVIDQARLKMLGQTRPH
Chain of KEAP1-BRD4BD2 (Q14145 321-609 limits assumed, other chains not shown): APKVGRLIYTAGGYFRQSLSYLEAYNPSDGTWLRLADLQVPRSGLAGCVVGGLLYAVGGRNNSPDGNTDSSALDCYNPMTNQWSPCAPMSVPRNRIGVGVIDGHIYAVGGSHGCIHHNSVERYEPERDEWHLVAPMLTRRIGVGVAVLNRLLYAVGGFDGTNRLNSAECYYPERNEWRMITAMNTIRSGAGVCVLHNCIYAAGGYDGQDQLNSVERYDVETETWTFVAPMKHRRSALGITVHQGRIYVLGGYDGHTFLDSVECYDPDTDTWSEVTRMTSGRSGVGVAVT

As to `Cc1ccc(C(CC(=O)O)c2cc(OCC(=O)NCCOCCOCCN3CCN(c4ccc(Nc5ncc(Cl)c(Nc6ccccc6S(=O)(=O)C(C)C)n5)cc4)CC3)c3c(c2)nnn3C)cc1CN1CC(C)Oc2ccccc2S1(=O)=O` (centres unmarked) [DGY-03–188, 3-(7-(2-((2-(2-(2-(4-(4-((5-chloro-4-((2-(isopropylsulfonyl)phenyl)amino)pyrimidin-2-yl)amino)phenyl)piperazin-1-yl)ethoxy)ethoxy)ethyl)amino)-2-oxoethoxy)-1-methyl-1H-benzo[d][1,2,3]triazol-5-yl)-3-(4-methyl-3-((4-methyl-1,1-dioxido-3,4-dihydro-2H-benzo[b][1,4,5]oxathiazepin-2-yl)methyl)phenyl)propanoic acid], the “degradation across the whole proteome” value in the assay with HEK293T cells is on record as “did not induce any degradation across the whole proteome”.

As to `COc1cc([C@@H](CC(=O)O)c2ccc(C)c(CN3C[C@@H](C)Oc4cc(CCCCCCNC(=O)C[C@@H]5N=C(c6ccc(Cl)cc6)c6c(sc(C)c6C)-n6c(C)nnc65)ccc4S3(=O)=O)c2)cc2nnn(C)c12` [DGY-06–177-pk2, (S)-3-(3-(((R)-7-(6-(2-((S)-4-(4-chlorophenyl)-2,3,9-trimethyl-6H-thieno[3,2-f][1,2,4]triazolo[4,3-a][1,4]diazepin-6-yl)acetamido)hexyl)-4-methyl-1,1-dioxido-3,4-dihydro-2H-benzo[b][1,4,5]oxathiazepin-2-yl)methyl)-4-methylphenyl)-3-(7-methoxy-1-methyl-1H-benzo[d][1,2,3]triazol-5-yl)propanoic acid], the “degradation of BRD4 versus BRD2 and BRD3 by immunoblotting” value with BRD4/3/2 is given as “preferentially induces BRD4 degradation while largely sparing BRD2&3”. Further, on BRD4 [1] (MM1.S cells, 24-hour treatment at 1 μM), the “BRD4 degradation, enantiomers compared” value is given as “induced stronger degradation of BRD4”. Further, at BRD4 [1] (MM.1S cells, 1 μM MLN4924 2 h prior, then 16 hrs), the “BRD4 degradation after pre-treatment with MLN4924” value is “BRD4 degradation was blocked”. For the same molecule, the “BRD4 degradation after pre-treatment with excess (+)-JQ1 or KI-696” value on BRD4 [1] (MM.1S cells, 10 μM JQ1 or 10 μM KEAP1 inhibitor 2 h prior, then 16 hrs) is recorded as “abolished”. Besides, the “selectivity of degradation across the proteome” value with MM.1S proteome is “BRD4 as the only significantly downregulated protein”. For the same molecule, at KEAP1-BRD4BD2, the “concentration at which KEAP1-BRD4BD2 dimerization is promoted” value is “approximately 100 nM”. In addition, the “effect on BRD4 abundance” value at BRD4 [2] (KEAP1 knockdown (KEAP1^KD) OVCAR8 cells, 16 h) was “no effect on BRD4 abundance”. Besides, on BRD4 [2] (OVCAR8 cells, 1 μM), the BRD4 degradation entry is listed as “induces degradation of BRD4”. Moreover, the “concentration of maximal BRD4 degradation” value at BRD4 [2] (parental OVCAR8 cells, 16 hours) was 1 µM.

For the molecule `COc1cc([C@@H](CC(=O)O)c2ccc(C)c(CN3C[C@@H](C)Oc4cc(CCCN5CCN(c6ccc(Nc7ncc(Cl)c(Nc8ccccc8S(=O)(=O)C(C)C)n7)cc6)CC5)ccc4S3(=O)=O)c2)cc2nnn(C)c12` [NJH-04–098, (S)-3-(3-(((R)-7-(3-(4-(4-((5-chloro-4-((2-(isopropylsulfonyl)phenyl)amino)pyrimidin-2-yl)amino)phenyl)piperazin-1-yl)propyl)-4-methyl-1,1-dioxido-3,4-dihydro-2H-benzo[b][1,4,5]oxathiazepin-2-yl)methyl)-4-methylphenyl)-3-(7-methoxy-1-methyl-1H-benzo[d][1,2,3]triazol-5-yl)propanoic acid], the FAK degradation result on FAK [3] is recorded as “did not observe degradation of FAK”. For the same molecule, the results for the “time of maximal FAK degradation” value on FAK [4] (500 nM) and at FAK [4] (1 μM) were 24 h and 8 h, respectively. Moreover, in the assay with KPC cells, the “proteins downregulated across the proteome” value was “only FAK (PTK2) was significantly downregulated across the proteome”.
